# Source: PubChem
# Insulin prom act: TRM-6 insulin promoter activation. TRM-6 cells (human fetal islet line), insulin promoter eGFP reporter, imaging; plate-scaled: unstimulated 0, stimulated control 100. activation, % at 2 µM. hit rate 0.81% among 130,000. AID 1296;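 active means activation at 2 µM above a set limit, confirmed on inspection of the cell images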;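 further: share of cells whose green reporter signal exceeds an intensity cutoff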
#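 test system = TRM-6 insulin promoter–eGFP reporter cells | benchmarks = stimulated versus unstimulated wells as plate controls | read-out basis = percent cells above green-intensity threshold, converted to percent activation versus plate controls | detection = fixed-cell fluorescence microscopy, eGFP plus Hoechst | incubation = tamoxifen pre-incubation 15 h overnight, then compound exposure 48 h at 37 °C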
# * = called active by the depositor. Many of the other results were omitted from the sample, so hits are more common in it than they were.
SMILES,Insulin prom act
CCCCC(C(=O)O)C(C)CC(=O)NNC(=O)c1ccco1 (centres undefined),7.7
Cc1ccc(CC(=O)Nc2ccccc2N2CCOCC2)cc1C,3.1
CCOc1ccccc1-n1c(SCC(=O)NC2CCCC2)nnc1-c1ccoc1C,-8.6
C=CCn1c(CCNC(=O)c2cccs2)nnc1SCC(=O)c1ccc(Br)cc1,-6.9
CCOc1ccc(NC(=O)c2sc(N3CCOCC3)nc2-c2ccccc2)cc1,-6.5
CCc1ccc(N(C(=O)c2ccco2)C(C(=O)NC2CCCC2)c2ccco2)cc1 (centres undefined),2.9
O=S(=O)(NCC1CCCO1)c1ccc(S(=O)(=O)N2CCCC2)cc1 (centres undefined),2.6
O=c1[nH]c(SCc2ccccc2)nc2c1sc1ccccc12,-7.7
CCOC(=O)C1CCCN(CCC(=O)Nc2ccc(C)cc2)C1 (centres undefined),527.6*
CSc1nc(N)nc(SC2C=CCCC2)c1C#N (centres undefined),311.1
CC(=O)Nc1ccc(NC(=O)Cn2cnc3c(cnn3C(C)(C)C)c2=O)cc1,431.3*
O=C(C1CCCCC1)N(Cc1ccccc1)c1ccccn1,238.5
CCc1nc(C)cn1S(=O)(=O)c1cc(C)c(OC)c(C)c1C,-8.7
Cc1cc(NCCO)c2ccccc2n1,-5.4
CC(=O)N[C@@H](C)C(=O)OC(C)C(=O)Nc1cccc([N+](=O)[O-])c1 (some centres undefined),391.7*
CC(C)CC(=O)NC(=S)Nc1ccc(S(=O)(=O)N2CCN(C)CC2)cc1,7.7
Cc1c(Br)c([N+](=O)[O-])nn1CC(=O)Nc1ccc(C(C)C)cc1,7.7
O=C(Nc1ccnc(-c2ccncc2)n1)c1ccc(F)cc1,340.0*
C/C(=N\NC(=O)CSc1nc(C)cc(C)n1)c1cccs1,-2.9
CCN1c2ccccc2NC2C1C(C(C)=O)C(=O)N2c1ccc(Cl)cc1 (centres undefined),133.3*
Cc1noc(NS(=O)(=O)c2ccc(NC(=O)Nc3ccc(Cl)c(Cl)c3)cc2)c1C,-75.0
COc1ccc2c(C(=O)CN3CCN(c4ccccc4)CC3)c[nH]c2c1,94.4*
O=C(c1cc2nc(-c3ccc(F)cc3)cc(C(F)(F)F)n2n1)N1CCCCC1c1cccnc1 (centres undefined),0.0
CN1CCN(C(=O)CSc2ccc(C(F)(F)F)cc2[N+](=O)[O-])CC1,7.1
CCOCc1nnc(NC(=O)c2ccco2)s1,143.8
SMILES,Insulin prom act
NC(=O)C1CCN(C2CC(=O)N(c3ccc(F)c(Cl)c3)C2=O)CC1 (centres undefined),85.7*
COc1ccccc1N1CCN(C(CNS(=O)(=O)c2ccc(C)cc2)c2cccnc2)CC1 (centres undefined),75.7*
Cc1cc(C(=O)NCCCn2ccnc2)sc1-c1ccccc1,530.8*
Cn1c(-c2cccs2)[n+](C)c2ccccc21,8.7
c1cncc(C(c2nnnn2C2CCCC2)N2CCN(Cc3ccc4c(c3)OCO4)CC2)c1 (centres undefined),119.4
Cc1ccc(C(=O)Nc2nc(C)c(C(=O)Nc3ccc4c(c3)CCC4)s2)cc1,-6.7
COC(=O)Cn1nc(-c2ccccc2)c2ccccc21,-70.0
Cc1ccccc1CN1CCN(CC2CC3C=CC2C3)CC1 (centres undefined),4.2
O=C(CN1CCCc2ccccc21)NCc1ccccc1Cl,8.8
Cc1ccc(C(=O)c2cn[nH]c2-c2ccccc2O)cc1,0.0
COc1ccc(-n2c(Cn3c(=O)sc4ccccc43)nnc2SC)cc1,12.5
Cc1nc(S(=O)(=O)N2CCOCC2)c(C#N)c(C)c1Cl,0.0
Cc1cc(C)nc(SCC(=O)N/N=C/c2cccn2-c2ccc(O)cc2)n1,106.3*
CC(C)(C)NC(=O)c1ccc(NC(=O)C2COc3ccccc3O2)cc1 (centres undefined),9.4
CCCS(=O)(=O)c1ccc(COC(=O)c2ccc(NC(C)=O)cc2)cc1,0.0
COc1cccc(NC(=S)N(CCCN2CCOCC2)C(C)c2cc3cccc(OC)c3o2)c1 (centres undefined),258.8*
CCc1ccc(/C=C/C(=O)c2cc(Br)ccc(=O)c2O)cc1,2.9
COC(=O)c1cc(COc2ccc3c(c2)oc(=O)c2ccccc23)c(C)o1,5.7
COc1ccc(/C=C2\CC/C(=C\c3ccc(OC)cc3OC)C2=O)c(OC)c1,526.7*
O=C(CO/N=C/c1ccc2c(c1)OCO2)Nc1cccc(Br)c1,-6.7
O=C(c1cc2cc(Cl)ccc2oc1=O)N1CCCC1,293.8
CC1(C)CC(=O)c2cc(C(=O)N3CCCCC3)c(=O)n(-c3ccc(Cl)cc3)c2C1,163.6*
Cc1c(NC(=O)COC(=O)CCC(=O)c2ccc(Cl)cc2)c(=O)n(-c2ccccc2)n1C,8.3
COc1cc2c(cc1NC(=O)Nc1ccccc1)oc1ccccc12,-6.9
Cc1cccc(N(C(=O)c2ccc(CN3CCOCC3)o2)C(C(=O)NC(C)(C)C)c2ccc(F)cc2)c1 (centres undefined),266.7
SMILES,Insulin prom act
CC1CCN(S(=O)(=O)c2ccc3c(c2)N(CC(=O)NCc2cccnc2)C(=O)CS3)CC1,128.6
Cc1cc(NC(=O)c2ccccc2NS(=O)(=O)c2c(C)c(C)cc(C)c2C)no1,3.8
CCn1cc(/C=N/NC(=O)c2ccc3c(c2)OCO3)cn1,-6.5
COc1ccc(Cl)cc1NC(=O)c1ccco1,-6.1
Cc1nnsc1C(=O)NC(C)c1ccccc1 (centres undefined),-8.3
CCCNc1c(F)c(F)c2c(C)c3ccccc3nc2c1F,160.0*
O=S(=O)(NC1CCCC1)c1cccc(S(=O)(=O)N2CCC(n3nnc4ccccc43)CC2)c1,157.1*
Cc1ccc(NC(=O)CSCC#N)cc1,82.8*
Cc1noc(C)c1CSc1ccc2ccccc2n1,104.9*
O=C1CSC(c2ccccc2[N+](=O)[O-])N1CCc1ccccc1 (centres undefined),5.6
CN(C)C(=O)COc1ccc2cc(-c3ccccc3)c(=O)oc2c1,-27.1
Cc1cc(C)cc(NC(=S)NCc2ccc3c(c2)OCO3)c1,-2.3
CC(=O)c1cc2c(cc1NC(=O)CN1CCCCCCC1)OCO2,5.3
CCN1C/C(=C/c2cccc([N+](=O)[O-])c2)C(=O)/C(=C/c2cccc([N+](=O)[O-])c2)C1,-100.0
COc1cc2c(cc1NC(=O)CSCC(=O)O)oc1ccccc12,-7.1
COc1ccc(NC(=O)C(CCS(C)(=O)=O)N2C(=O)c3ccccc3C2=O)cc1 (centres undefined),-3.6
Cc1cc(C)c(OCCCCNCc2ccccc2)c(Cl)c1,-8.3
COc1ccc(N2CC(C(=O)NCCCN3CCOCC3)CC2=O)cc1 (centres undefined),0.0
O=C(COC(=O)COc1ccc(Cl)cc1Cl)Nc1cccnc1Cl,6.7
CN(C)CCCOC(=O)c1ccccc1,326.7
CCN(CC)c1ccc(NC(=O)Nc2ccc(C(C)=O)cc2)cc1,2.3
Cc1ccc(CNC(=O)C(CCC(N)=O)NC(=O)OCc2ccccc2)cc1 (centres undefined),5.3
Cc1cc(NC(=O)c2ccc3c(c2)OCO3)no1,-84.8
O=c1c2ccccc2c(C=NCCCN2CCOCC2)c(O)n1Cc1ccccc1,-3.2
COc1cccc(NC(=S)N(CCc2c(C)[nH]c3ccc(C)cc23)Cc2cccs2)c1,-4.8
O=C(CCSc1ccccc1)Nc1ccc(S(=O)(=O)N2CCOCC2)cc1,8.6
COC(=O)C1=CN(c2cccc(C)c2)C=C(C(=O)OC)C1c1cc(OC)c(O)c([N+](=O)[O-])c1,-2.8
COc1cccc(Cn2cnc3c(NS(=O)(=O)c4cc(Cl)ccc4Cl)c(C)c(C)cc32)c1,4.2
N#Cc1c(Sc2ncc(C(F)(F)F)cc2Cl)nsc1C/C=N\OCc1ccccc1Br,3.2
COC(=O)CNc1ccc2c(c1)OCO2,393.3
